Experimental data of several laboratories.
Protocols differ between the studies behind these lines.
Target: Calcium/calmodulin-dependent protein kinase type 1B (PNCK, Homo sapiens, UniProt Q6P2M8)

Structure (SMILES) | assay | conditions | remaining binding [%]
CC1=C(C#N)[C@@H](c2ccc3[nH]nc(C)c3c2)C(C#N)=C(c2ccc(Cl)cc2)N1 | cell-free assay, competition with immobilised ligand | 1 µM | 98.5
N[C@H]1CCN(c2nccc(-c3cnn4ncccc34)n2)C1 | binding | 1 µM | 84
c1cncc(-c2cccc(Nc3nccc(NC4CCCCC4)n3)c2)c1 | binding, competition with immobilised ligand | 10 µM | 53
CC(C)(O)c1cncc(-c2nc3ccc(F)cc3n2C2CC2)c1 | cell-free assay, competition with immobilised ligand | 1 µM | 100
O=C(NCC1CCOCC1)c1n[nH]cc1NC(=O)c1c(F)cccc1F | binding, competition with immobilised ligand | 1 µM | 87
c1cnn2ncc(-c3ccnc(N4CCC45COC5)n3)c2c1 | binding | 1 µM | 81
COc1cnc(Nc2cccc(S(N)(=O)=O)c2)nc1N1CCN(c2ccccc2)C(=O)C1 | binding, competition with immobilised ligand | 1 µM | 83
CCCOc1ccc([C@H]2[C@H](C(=O)O)[C@@H](c3ccc4c(c3)OCO4)CN2CC(=O)Nc2c(CC)cccc2CC)cc1 | cell-free assay, competition with immobilised ligand | 1 µM | 77
O=C(NCCCN1CCOCC1)c1ccc(Nc2nccc(-c3cc4ccccc4s3)n2)cc1 | binding, competition with immobilised ligand | 1 µM | 61
N#CC1(c2ccccn2)CCN(Cc2cc(C(=O)N3CCCC3)c(=O)n3ccccc23)CC1 | cell-free assay, competition with immobilised ligand | 1 µM | 90
O=C(c1ccc(Nc2ncc(Cl)c(-c3cc4ccccc4s3)n2)cc1)N1CCC(N2CCCC2)CC1 | binding, competition with immobilised ligand | 1 µM | 62
CN(c1nccc(-c2cnn3ncccc23)n1)C1CC1 | binding | 1 µM | 98
CNC(=O)[C@@H]1CC[C@@H](n2c(-c3ccc4cnccc4c3)nc3ccc(C(=O)NCc4cccc(C(N)=O)c4)cc32)C1 | binding, competition with immobilised ligand | 1 µM | 85
CN(C)c1nccc(-c2cnn3ncccc23)n1 | binding | 1 µM | 29
COc1cc(-c2cn(C3CCc4ccccc4N(CC(F)(F)F)C3=O)nn2)ccc1-n1ccc(C)n1 (stereo not drawn) | cell-free assay, competition with immobilised ligand | 1 µM | 100
O=C(c1ccc(Nc2nccc(-c3cc4ccccc4s3)n2)cc1)N1CCC(N2CCCC2)CC1 | binding, competition with immobilised ligand | 1 µM | 47
CC(=O)c1c(NS(C)(=O)=O)c2cc(-c3ccc(Cl)cc3)c(-c3ccc(Cl)cc3Cl)nc2n(C)c1=O | cell-free assay, competition with immobilised ligand | 1 µM | 100
F[C@@H]1CCN(c2nccc(-c3cnn4ncccc34)n2)C1 | binding | 1 µM | 100
